Values after ≈ are worked out from the molar mass of the structure shown.
Assays:
Vero = assay: Cytotoxicity against african green monkey Vero cells by green fluorescent protein microplate assay; assay type: cell-based; conditions: Chlorocebus sabaeus
Method in brief: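 Vero cells (African green monkey kidney […]) tested in the green fluorescent protein microplate assay (GFPMA), the same format the paper used for Mycobacterium tuberculosis H37Ra.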

Plasmodium falciparum = assay: Antimalarial activity against Plasmodium falciparum K1 after 18 hrs by [G-3H]hypoxanthine uptake assay; assay type: functional, organism-based; conditions: K1, 18 h
Method in brief: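 Plasmodium falciparum K1, a multidrug-resistant strain, tested by the microculture radioisotope technique.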

KB = assay: Cytotoxicity against human KB cells after 45 hrs by resazurin microplate assay; assay type: functional, cell-based
Method in brief: (§1)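 Human cancer cell panel in the resazurin microplate assay: KB (oral epidermoid carcinoma), MCF-7 (breast cancer) and NCI-H187 (small-cell lung cancer).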

Candida albicans = assay: Antifungal activity against Candida albicans after 45 hrs by resazurin microplate assay; assay type: functional, organism-based
MCF7 = assay: Cytotoxicity against human MCF7 cells after 45 hrs by resazurin microplate assay; assay type: functional, cell-based; conditions: MCF7, 45 h; method in brief: as §1
[1] = tested on: Mycobacterium tuberculosis; assay: Antituberculosis activity against Mycobacterium tuberculosis H37Ra by green fluorescent protein microplate assay; assay type: functional
NCI-H187 = assay: Cytotoxicity against human NCI-H187 cells after 45 hrs by resazurin microplate assay; assay type: functional, cell-based; conditions: NCI-H187, 45 h; method in brief: as §1

Compound | IC50 (Vero) | IC50 (Plasmodium falciparum) | IC50 (KB) | IC50 (Candida albicans) | IC50 (MCF7) | MIC [1] | IC50 (NCI-H187)
C[C@H]1CC[C@@H]2O[C@@]23C[C@H]2OC(=O)C(CO)=C2C[C@]13C | > 189 µM | > 38 µM | > 189 µM | > 189 µM | > 189 µM | > 189 µM | > 189 µM
C=C1C(=O)O[C@@H]2C[C@]34O[C@H]3CC[C@H](C)[C@@]4(C)C[C@]12O | 9.4 µM | 13 µM | 10 µM | 7.8 µM | 10 µM | 47 µM (≈ 12.4 µg/mL) | 5.8 µM
C=C1C(=O)O[C@@H]2C[C@]3(O)[C@H](O)CC[C@H](C)[C@@]3(C)C[C@]12O | 8.5 µM | > 35 µM | 5 µM | > 177 µM | 15 µM | > 177 µM | 7.2 µM
C=C1C(=O)O[C@@H]2C[C@]3(O)[C@H](OC)CC[C@H](C)[C@@]3(C)C[C@]12O | 3.9 µM | 8.1 µM | 21 µM | > 169 µM | 15 µM | 42 µM (≈ 12.4 µg/mL) | 3.8 µM
CC1=C2C[C@]3(C)[C@@H](C)CC[C@@H](O)[C@@]3(O)C[C@H]2OC1=O [MAIRETOLIDE F] | > 188 µM | > 38 µM | > 188 µM | > 188 µM | > 188 µM | > 188 µM | > 188 µM
